HSP90 inh = blocks HSP90-mediated luciferase refolding in reticulocyte lysate. Rabbit reticulocyte lysate, luciferase refolding luminescence, 3 h. AID 1789. inhibition, % at 5.6 µM. 290,000 compounds, 0.91% hits;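 active means inhibition above the screen-wide mean plus 3 SD, computed separately per campaign, cut at about 16% in these data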;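 further: 0% = DMSO wells and 100% = 60 µM geldanamycin wells; inhibitors lower the luminescence because luciferase stays unfolded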
Hsp70 activator = switches on Hsp70 transcription. 200,000 compounds, 0.04% hits. HeLa Hsp70 promoter luciferase reporter, luminescence; scaled: vehicle 0, proteasome-inhibitor control 100%. activation, % at 10 µM;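 active means activation above the mean across all tested compounds plus 3 SD, cutoff set per campaign, cut at about 5.5% in these data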;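 further: 100% = MG132 at 30 µM as the positive control and 0% = DMSO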
HKDC1 inh = blocks human hexokinase HKDC1 activity. Q2TB90. recombinant HKDC1, G6PDH/diaphorase resazurin coupled fluorescence. inhibition, % at 20 µM. 340,000 compounds, 0.16% hits;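 active means inhibition above about 35% when tested at 20 µM, limit read from the data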;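 further: plate controls were DMSO wells with enzyme for no effect and DMSO wells lacking enzyme for full effect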
Target sequence (Q2TB90 whole entry, looked up): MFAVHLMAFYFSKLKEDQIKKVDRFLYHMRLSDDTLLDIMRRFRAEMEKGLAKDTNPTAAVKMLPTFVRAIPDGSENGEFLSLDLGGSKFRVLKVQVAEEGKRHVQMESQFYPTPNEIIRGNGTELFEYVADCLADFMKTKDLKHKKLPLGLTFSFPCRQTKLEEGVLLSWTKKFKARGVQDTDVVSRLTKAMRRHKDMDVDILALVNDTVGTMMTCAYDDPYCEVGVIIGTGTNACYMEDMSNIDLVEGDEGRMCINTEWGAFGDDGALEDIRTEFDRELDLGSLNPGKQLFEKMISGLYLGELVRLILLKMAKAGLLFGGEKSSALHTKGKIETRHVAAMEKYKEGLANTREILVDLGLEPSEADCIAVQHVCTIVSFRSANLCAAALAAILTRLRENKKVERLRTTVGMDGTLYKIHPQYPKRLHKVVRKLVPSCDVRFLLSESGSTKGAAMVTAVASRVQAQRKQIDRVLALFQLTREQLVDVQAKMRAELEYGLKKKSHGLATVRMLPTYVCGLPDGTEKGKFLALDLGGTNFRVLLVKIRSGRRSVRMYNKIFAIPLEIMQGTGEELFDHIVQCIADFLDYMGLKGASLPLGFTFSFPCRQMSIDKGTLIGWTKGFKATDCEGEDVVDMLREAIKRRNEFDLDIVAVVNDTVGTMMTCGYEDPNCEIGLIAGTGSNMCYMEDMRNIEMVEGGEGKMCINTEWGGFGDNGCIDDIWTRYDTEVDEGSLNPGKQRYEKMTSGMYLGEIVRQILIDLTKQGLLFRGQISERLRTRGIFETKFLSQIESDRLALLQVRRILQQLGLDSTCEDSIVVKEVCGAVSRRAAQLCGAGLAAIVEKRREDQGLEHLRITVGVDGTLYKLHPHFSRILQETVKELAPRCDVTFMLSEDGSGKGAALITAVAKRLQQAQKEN
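Test system: recombinant HKDC1 (HK5) hexokinase enzyme, produced in-house / Doses: 20 µM test compound, 1% DMSO / Timing: 90 min, room temperature / Detection: G6PDH/diaphorase-coupled fluorescence, 1 mM NADP, 100 µM resazurin, 525/613 nm / Control set: DMSO wells with and without enzyme mix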
HSF1 inhib = HSF1 inhibition | NIH3T3-HGL HSE-luciferase, MG132-induced, luminescence 8 h; stronger effect = lower value | 300,000 compounds, 0.77% hits | activity change, negative = inhibition, % at 7.5 µM (by protocol);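 active means more than half of replicate wells show activity change below -50%, luminescence cut by over half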;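 further: luciferase reports HSF-1 transcriptional activity via heat shock element; 0% = median of DMSO wells and -100% = zero luminescence signal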
TbHK1 inh = T. brucei hexokinase 1 inhibition; recombinant TbHK1, G6PDH-coupled NADH A340; AID 1430; 220,000 compounds, 0.11% hits; inhibition, % at 10 µM;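 active means inhibition of 50% or more in the single-dose primary screen; inactive means inhibition below 50%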
HSF-1 act = increases HSF-1 driven luciferase reporter signal; 300,000 compounds, 1.7% hits; activation, % at 9 µM; NIH3T3-HGL HSF-1 luciferase reporter, MG132, 8 h; 100% = twice DMSO control signal;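 active means mean replicate activation of at least 50% with a set share of replicates each reaching 50%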;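 further: 0% = median of the neutral control wells and 100% = twice that signal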
Active calls of the source: *; . = no result given. Sampled rows, rich in hits. Any-hit rate of the full collection: about 3.1%.

SMILES	HSP90 inh	Hsp70 activator	HKDC1 inh	HSF1 inhib	TbHK1 inh	HSF-1 act
Cc1cc(/C=N/NC(=O)c2ccncc2)c(C)n1-c1ccccc1	6	0	0	0	-27	7
O=C(CSc1ncn[nH]1)c1cccc([N+](=O)[O-])c1	2	0	-3	77	24	127*
Cc1ccc(C(=O)Nc2ccc3c(c2)CCC3)o1	2	0	-9	32	6	63*
CC(C)NC(=O)COc1coc(CN2CCN(c3ccccc3)CC2)cc1=O	2	.	-2	-53*	.	-63
Nc1ccccc1Sc1c[nH]c2ccccc12	1	.	2	-2	.	15
C[C@@H](NC(=O)C(=O)c1c[nH]c2ccccc12)c1ccccc1	.	.	-4	-5	.	7
Clc1ccc(-n2nnc(-c3cccnc3Cl)n2)cn1	3	1	1	15	7	41
CCOC(=O)c1cnc(Nc2nc3ccccc3o2)nc1CN1CCN(c2ccccc2)CC1	2	0	.	.	4	.
CCC(C)Nc1nc(Cl)nc(N(C#N)CN2C(=O)c3ccccc3S2(=O)=O)n1 (configuration not stated)	-3	0	-1	54	-5	76*
O=C(COC(=O)Cc1ccsc1)Nc1ccc(Br)cc1F	.	.	-4	.	.	.
COc1cc(N)c(Cl)cc1C(=O)OCC(=O)NCC1CCCCC1	.	.	3	.	.	.
COCCNc1nc(-c2cc3ccccc3o2)cs1	7	0	16	14	-2	56*
O=C(Nc1cccc(S(=O)(=O)N2CCOCC2)c1)c1ccccn1	3	.	-4	-70*	1	-77
O=C(CN1CCCC1)Nc1cc(F)ccc1F	-2	0	-3	1	-12	4
CN1CCCN(C(=O)c2c(F)cccc2Cl)CC1	-4	.	-2	0	.	-10
O=c1nc(/C=C/c2cccn2-c2ccc([N+](=O)[O-])cc2)cc(C(F)(F)F)[nH]1	-1	0	16	-8	15	-4
COc1ccc(C(=O)NCCOc2ccccc2Cl)c(OC)c1OC	0	.	3	56	.	54*
Cc1cc(C)cc(NC(=O)CN(C)S(=O)(=O)c2cnc[nH]2)c1	3	0	0	32	-2	80*
O=C(N/N=C/c1cn(-c2cccs2)nc1-c1ccccc1)c1ccc(O)cc1	5	0	-9	21	-6	57*
O=C1c2ccccc2C(=O)N1CCSc1nncs1	-3	-1	7	6	-5	8
O=S(=O)(Nc1cccc2cccnc12)c1ccc(S(=O)(=O)N2CCCC2)cc1	4	0	9	157	15	189*
Nc1nnc(COc2ccc(Br)cc2Br)s1	0	0	-7	46	-2	92*
CSc1nc(SCCO)c2sc3nc(-c4ccco4)c4c(c3c2n1)CC(C)(C)OC4	-4	0	21	6	-9	0
CCN(C[C@H]1N[C@@](Cc2ccccc2)(C(=O)OC)[C@H]2C(=O)N(C)C(=O)[C@@H]12)C(=O)C1CCCCC1	.	.	-4	.	.	.
COc1ccc(NC(=O)C/C(C)=N/NC(=O)c2cccs2)c([N+](=O)[O-])c1	2	.	-2	37	.	70*
SMILES	HSP90 inh	Hsp70 activator	HKDC1 inh	HSF1 inhib	TbHK1 inh	HSF-1 act
CCOc1ccc(-n2cc(-c3ccc(OC)c(OC)c3)[nH]c2=S)cc1	2	0	3	58	-2	55*
O=C1NC(=O)C2(C=C(c3ccccc3)C(O)(c3ccccc3)C2)N1 (configuration not stated)	.	.	4	.	.	.
CC(C)(C)NC(=O)COC(=O)c1ccccc1Nc1ccc(SC(F)F)cc1	-4	0	7	67	-2	98*
COc1ccc(S(=O)(=O)N(C)CC(=O)N2CCC(C(N)=O)CC2)cc1Cl	3	0	4	25	6	66*
CC(O)CN=c1cc(-c2ccccc2)oc2ccc(Cl)cc12 (configuration not stated)	-3	0	-10	27	-49	31
COCCNC(=O)C(c1ccc(C)cc1)N(C(=O)CCC(=O)Nc1ccccn1)c1ccc(C)cc1 (configuration not stated)	0	.	-1	-3	.	-9
COC(=O)C1=C(CCc2ccccc2)NC(=O)NC1c1ccc(Br)cc1 (configuration not stated)	3	.	1	8	.	16
N=C1S/C(=C\c2ccco2)C(=O)N1c1ccc2c(c1)OCO2	-3	0	-5	13	-1	32

High-throughput results as filed in PubChem.
